Hits are enriched below; roughly 5.2% of the tested compounds scored in any of these assays.
EBNA-1 inh: blocks EBNA-1 binding to DNA | AID 1950 | EBNA-1 DNA binding, fluorescence polarization | 300,000 tested, 0.34% active | inhibition, % at 14.8 µM; in the data active = inhibition above about 28%
PfM18AAP inh: PfM18AAP enzyme inhibition; 290,000 tested, 1.2% active; inhibition, % at 7.35 µM; AID 1822; recombinant PfM18AAP, H-Glu-NHMec fluorogenic cleavage;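 active = inhibition above the campaign mean inhibition over all tested compounds plus 3 SD, cut at about 28% in these data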;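 note: 0% = plate median of test compound wells and 100% = 2 mM ZnCl2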
HCV core dimer: HCV core protein dimerization inhibition; TR-FRET GST/Flag-core106 dimerization, 1536-well; inhibition, % at 5 µM; 300,000 tested, 0.33% active;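 active = inhibition above the mean of all tested compounds plus 3 SD, set per screening campaign, cut at about 45% in these data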
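Test system: GST/Flag-tagged HCV core106 proteins; Medium: KF-containing HEPES buffer, pH 7.45, DTT, CHAPS, BSA; Times: compound-protein-antibody incubation 4 h at 22.5 °C; Detection: TR-FRET 671 and 617 nm emission; Benchmarks: wells lacking GST-core106 and wells with excess unlabelled core106.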
ALR inh: inhibitors of human sulfhydryl oxidase ALR. P55789. purified ALR, DTT oxidation, H2O2 HRP-luminol luminescence. inhibition, % (no concentration beside the values). 290,000 tested, 3.8% active. AID 485317;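 active = mean replicate inhibition above about 79%, with every replicate also reaching it, limit read from the data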
Target sequence (P55789 whole entry, looked up): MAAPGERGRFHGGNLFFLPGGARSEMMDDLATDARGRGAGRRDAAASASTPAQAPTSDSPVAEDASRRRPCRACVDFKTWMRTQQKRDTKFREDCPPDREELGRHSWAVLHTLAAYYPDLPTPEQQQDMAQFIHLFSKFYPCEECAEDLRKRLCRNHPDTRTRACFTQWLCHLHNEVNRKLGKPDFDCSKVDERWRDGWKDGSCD
HCV NS3 hel inh: HCV NS3 helicase inhibition. NS3 helicase DNA unwinding, Cy5 molecular beacon fluorescence. inhibition, % at 10.9 µM. 290,000 tested, 0.56% active. AID 1800;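 active = inhibition above the mean of all tested compounds plus 3 SD, set per campaign, cut at about 35% in these data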;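 note: 0% = DMSO wells and 100% = thioflavine S control wells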
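System: Hepatitis C virus NS3 helicase domain fragment enzyme | Reagent: Annealed dual-labelled DNA beacon duplex, ATP-started | Compound dosing: 10.9 µM single point, 0.8% DMSO | Incubation: 1 h reaction at 25 °C, ATP-initiated | Technique: Cy5 fluorescence | Evaluation: Percent inhibition from t60/t0 fluorescence ratio | Benchmarks: Low DMSO, high thioflavine S at 110 µM | Replication: Singlicate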
ZTA DNA inh: counter-screen for EBNA-1 inhibitors: inhibitors of Epstein-Barr virus ZTA. P03206. 320,000 tested, 0.15% active. ZTA-DNA binding, fluorescence polarization. inhibition, % at 11 µM; in the data active = inhibition above about 33%
Target sequence (P03206 whole entry, looked up): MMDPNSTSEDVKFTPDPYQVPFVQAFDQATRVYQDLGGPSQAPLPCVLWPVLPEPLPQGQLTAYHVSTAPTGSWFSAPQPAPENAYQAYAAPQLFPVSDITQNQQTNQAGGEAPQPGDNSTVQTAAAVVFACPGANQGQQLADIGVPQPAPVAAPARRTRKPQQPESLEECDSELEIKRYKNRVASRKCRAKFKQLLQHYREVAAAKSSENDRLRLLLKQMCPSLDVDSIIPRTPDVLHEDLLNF
Active calls of the source: *; x = not tested or not shown.

SMILES	EBNA-1 inh	PfM18AAP inh	HCV core dimer	ALR inh	HCV NS3 hel inh	ZTA DNA inh
CC(=O)Nc1ccc(NC2CCCCC2NS(=O)(=O)c2ccc(Cl)cc2)cc1 (stereo not given)	0	10	-6	99*	5	2
Cc1cc(-c2n[nH]c(=S)n2Cc2ccco2)n(C)n1	-6	21	4	-5	6	-1
COc1ccc(N)cc1NC(=O)CN1CCCC1	-6	-1	-9	97*	15	-2
CCN1C(=O)[C@H]2[C@@H](c3ccc(C)cc3)N3C(=O)N(c4ccccc4)C(=O)[C@@]3(C)[C@H]2C1=O	3	-6	-1	2	-1	-8
Cc1ccc(N2CC(C(=O)N3CCOCC3)CC2=O)cc1Cl (stereo not given)	-4	9	-6	-7	25	-9
CCOc1ccc(NC(=O)CN(C)S(=O)(=O)c2cccc3cccnc23)cc1	-8	1	-8	-10	-8	-8
COc1ccc2c(CC(=O)NNC(=O)c3ccc(O)cc3)coc2c1	x	x	x	30	x	x
CCC(C)Nc1nc2c(c(=O)[nH]c(=O)n2C)n1CCOc1ccccc1 (stereo not given)	-9	-2	-7	98*	0	5
N#Cc1c(-c2ccco2)nc(SCc2ccc(F)cc2)[nH]c1=O	-7	8	9	-13	24	5
c1ccc(NCCCNc2ccccc2)cc1	-1	-7	1	98*	-9	-4
COc1ccc(CNC(=O)[C@@H](NC(=O)C2CCN(C(=O)[C@@H](N)CCSC)CC2)C(C)C)cc1	-3	6	-3	-5	-10	-1
O=S(=O)(c1c(F)cccc1F)N1CCCC2CCCCC21 (stereo not given)	x	x	x	x	x	-12
O=C(Nc1ccc(SC(F)F)cc1)C1=COCCO1	-5	1	-5	99*	-8	4
O=C(CNC1CCCC1)Nc1ccc(N2CCCCCC2)cc1	9	14	-8	x	-32	7
O=C(CSc1nnc(-c2ccco2)o1)c1ccccc1	4	3	23	99*	6	-2
O=C1CCCN1CCCNc1ncnc2c1[nH]c1ccc(Cl)cc12	9	13	-2	98*	-17	-13
CN(C)S(=O)(=O)c1ccc(Cl)c(C(=O)NNC(=O)c2ccc3c(c2)OCO3)c1	x	x	x	x	x	0
Cc1ccc(-n2c(Cn3c(C)nc4ccccc43)n[nH]c2=S)cc1	16	33*	-4	36	2	14
Cc1cc(OCC(=O)NC(C)c2ccccc2)ccc1[N+](=O)[O-] (stereo not given)	-1	-3	-3	-2	12	3
Cc1ccc([N+](=O)[O-])cc1NC(=O)C[n+]1ccccc1	1	5	-6	-12	2	-8
CCc1c(O)nc(SCC(=O)Nc2nc3ccccc3s2)n(-c2ccccc2)c1=O	-3	3	2	96*	-7	-10
COc1ccc(/C=C2/SC(=S)N(CC(=O)O)C2=O)cc1OCc1ccc(Cl)cc1	10	-12	16	88*	23	13
Cc1cc(NS(=O)(=O)c2ccc(Nc3nc(-c4sc(N)nc4C)cs3)cc2)no1	4	6	-24	99*	7	27
O=C(CSc1nnc(SCc2ccccc2)s1)N/N=C/C=C\c1ccco1	6	6	40	97*	21	-8
O=[N+]([O-])c1cc(-n2cccc2)ccc1N1CCOCC1	-6	4	-1	4	6	-23
SMILES	EBNA-1 inh	PfM18AAP inh	HCV core dimer	ALR inh	HCV NS3 hel inh	ZTA DNA inh
COC(=O)c1ccc(CSc2ncnc3c2nnn3-c2ccc(F)cc2)o1	3	-4	-1	99*	1	-24
COc1ccc(C(=O)Nn2c(C)nc3ccccc3c2=O)cc1[N+](=O)[O-]	-4	-4	-1	x	1	-9
N#CC1=C(N)SC(N)=C(C#N)C1c1ccc([N+](=O)[O-])cc1	-1	22	11	98*	21	9
CCOC(=O)c1c(C)c[nH]c1C	2	1	-3	0	-2	-1
O=C(Cn1c2ccccc2c(=O)c2ccccc21)N/N=C/c1cc([N+](=O)[O-])ccc1N1CCCCCC1	-5	5	65*	1	1	-4
O=C(Nc1ccc(NC(=S)NC(=O)C(c2ccccc2)c2ccccc2)cc1)c1ccccc1	8	0	57*	-7	0	-11
CCOC(=O)N1CCC(N2C(=O)c3cc(C(=O)NC4CCCCC4)ccc3C2O)CC1 (stereo not given)	1	0	2	94*	0	2
O=C(NC1CCCCCC1)C1CCN(C(=O)c2cccc(Cl)c2)CC1	-12	4	-4	1	0	-7
CCn1c(N)[n+](CC(=O)Nc2ccc(SC(F)F)cc2)c2ccccc21	3	0	-5	89*	-69	-7
COC(=O)c1ccc(C(=O)OC)c(NC(=S)N2CCCC(C)C2)c1 (stereo not given)	-4	3	-7	3	15	-11
O=C(CS(=O)(=O)c1ccccc1)c1cc2cc(F)ccc2oc1=O	2	28*	8	31	18	20
Cc1cccc(-n2c(O)c(C=Nc3ccc(O)cc3)c3ccccc3c2=O)n1	19	4	-12	99*	1	2
c1cc2cn[nH]c2cc1NC1CCCCCC1	6	9	1	99*	7	0
CN(CC(=O)Nc1cccc(S(=O)(=O)N2CCOCC2)c1)CC(=O)Nc1ccc(Cl)c(C(F)(F)F)c1	11	x	-4	2	x	7
CC(C)c1cccc(C(C)C)c1NC(=O)CN(C)C1CCS(=O)(=O)C1 (stereo not given)	x	x	x	x	x	10
Cc1ccn2c(NC3CCCC3)c(-c3cccs3)nc2c1	13	2	-12	64	-5	20
CC(=O)Nc1cccc(NC(=O)CSc2ncc(-c3ccccc3)[nH]2)c1	2	1	-2	99*	-7	0
O=C1CSC(=S)N1c1cccc(O)c1	x	-8	x	-3	13	x
CCC(C)Oc1ccc(/C=C/c2[nH]c(=O)[nH]c(=O)c2[N+](=O)[O-])cc1OC (stereo not given)	6	7	5	19	25	21
Cc1ccc(-n2[nH]c(C)c(/C=N/NC(=O)c3ccc(O)cc3O)c2=O)cc1	-10	12	-17	94*	24	-3
CC[C@@H]1[C@H]2CCCC(=O)N3CC[C@@H](C[C@@H]1OC(=O)Nc1ccccc1)[C@@H]23	16	-16	5	-2	-4	4
CC(=O)N1CCC(=NNC(=O)CSc2cc(C)c(Br)cc2C)CC1	10	0	-1	28	-1	12
CCc1nnc(N/N=C/c2ccccc2F)n1N	-3	62*	-5	-26	3	-7
CCN(CC)CCCNC(=O)c1cc(-c2ccc(O)cc2)on1	4	0	5	99*	2	10
C=CCn1c(SCC(=O)c2ccc(O)c(O)c2)nnc1-c1ccc(C)cc1	x	x	x	65	x	-16
CCN(CC)S(=O)(=O)c1cc(C(=O)Nc2cc(C)on2)c(Cl)cc1Cl	-8	1	7	70	-5	9
CC(C)CC(C(=O)O)N1C(=O)C2C3C=CC(C2C1=O)C1C(=O)N(C(CC(C)C)C(=O)O)C(=O)C31 (stereo not given)	-19	2	0	-4	6	-21
NC(=O)CC(NC(=O)c1ccccc1)c1ccc(N2CCc3ccccc3C2)c([N+](=O)[O-])c1 (stereo not given)	-6	-7	11	-20	-21	-14
